# Results from publication PMC13154657 (Journal of Advanced Research, 2025).
# Assays:
# [1] = within 60 min; cited from earlier work
# [2] = test system: HT-29 cells; test: Cell viability assay; type: cell-based; settings: 100 μM, 24 h, CCK-8, N = 5
# How it was run: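 HT-29 cells cultured in DMEM with 10 % FBS and 1 % penicillin/streptomycin at 37 °C, 5 % CO2. Seeded at 10,000 cells/well in 96-well plates and exposed to test compound or DMSO for 24 h at 37 °C. Viability read with CCK-8 per kit instructions; N = 5.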
# [3] = molecular target: T1, human P2Y14 receptor (Homo sapiens, UniProt Q15391); test: In vitro P2Y14R antagonistic activity; type: cell-based
# T1 sequence (Q15391 1-338): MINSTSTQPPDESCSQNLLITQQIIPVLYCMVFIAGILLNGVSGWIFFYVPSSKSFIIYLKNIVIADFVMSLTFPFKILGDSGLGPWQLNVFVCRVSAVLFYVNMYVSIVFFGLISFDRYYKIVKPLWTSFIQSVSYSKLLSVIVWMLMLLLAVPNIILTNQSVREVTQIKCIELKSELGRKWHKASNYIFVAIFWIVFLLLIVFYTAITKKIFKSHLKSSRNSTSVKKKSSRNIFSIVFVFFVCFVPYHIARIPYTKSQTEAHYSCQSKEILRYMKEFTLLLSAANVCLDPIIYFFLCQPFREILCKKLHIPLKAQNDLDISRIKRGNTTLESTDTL
# How it was run: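 hP2Y14-HEK293 cells (HEK293 stably expressing human P2Y14R) grown in DMEM with 10 % FBS and 1 % penicillin/streptomycin. Seeded at 10,000 cells/well in 384-well plates and preincubated 30 min at 37 °C with test compound or DMSO. Stimulated with UDPG; intracellular cAMP measured by cAMP-Glo luminescence on a plate reader. N = 3.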
# [4] = test system: DSS-induced experimental colitis; test: DSS-induced experimental colitis model in mice; type: in vivo; settings: DB07565 rectally daily
# How it was run: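 Male C57BL/6 J mice, 7–8 weeks, randomised by weight into groups of six. Colitis induced with 3 % (w/v) DSS in drinking water for 7 days. Test compound dissolved in DMSO, diluted in PBS to 50 or 100 μM, given rectally at 100 µl/mouse daily. Oral 5-ASA 50 mg/kg daily as reference. Colons fixed in 4 % PFA and paraffin-embedded. 5 μm sections stained with H&E; immunofluorescence for Claudin-1, Occludin and ZO-1 at 4 ℃ overnight, 1 h secondary, DAPI 10 min.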
smiles,measurement,setting,value
"O=C(O)CCC(=O)OC[C@@H](NC(=O)C(Cl)Cl)[C@H](O)c1ccc([N+](=O)[O-])cc1 [DB07565, Chloramphenicol succinate]",degradation in intestinal fluid,[1],less than 10%
same,cytotoxicity (cell viability),[2],low cytotoxicity
same,IC50,[3],1.58 nM
same,histopathological analysis of colon (H&E),"[4]; C57BL/6 J mice, 3 % DSS 7 days",mitigated DSS-induced tissue damage and inflammatory cell infiltration in the colon
same,"gut barrier function, immunofluorescence of tight junction proteins (Claudin-1, Occludin, ZO-1)",[4]; colon tissue of DSS-treated mice,markedly enhanced gut barrier function
